For eight compounds, IC50, EC50 and MCC results are on record in ChEMBL document CHEMBL4368930, “Synthesis and anti-HSV activity of tricyclic penciclovir and hydroxybutylguanine derivatives” (Bioorg Med Chem, 2019).

A value given as a limit tells only on which side of the number the result lay.

As a reminder, the IC50 is the concentration that gives 50% inhibition. Low readings indicate greater potency in that assay, high ones weaker potency in that assay. The term EC50 denotes the concentration that produces a half-maximal response.

The subject of series [1] is NCI-H460. Kind of series: Cytostatic activity against human NCI-H460 cells. The format is ADME, cell-based.
Series [2] concerns HL-60. Put plainly: Cytostatic activity against human HL60 cells. It is filed as ADME, cell-based.
A short description of series [3]: Cytostatic activity against human HAP1 cells. It is filed as ADME, cell-based.
Series [4] deals with TERT-RPE1. Put plainly: Cytostatic activity against human hTERT-RPE1 cells. The format is ADME, cell-based. To be noted: RPE-1. The method in brief:
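Cell proliferation was measured against the number of cells in untreated controls.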

Series [5] relates to Human alphaherpesvirus 3. Kind of series: Antiviral activity against thymidine kinase deficient Varicella-zoster virus 07-1 infected in HEL cells assessed as reduction in virus plaque formation. The format is functional, organism-based. The settings on record: Human alphaherpesvirus 3, 07-1, HEL.
For series [6], the system named is Human alphaherpesvirus 1. Kind of series: Antiviral activity against thymidine kinase deficient and aciclovir resistant herpes simplex virus 1 KOS infected in HEL cells assessed as reduction in virus-induced cytopathogenicity by microscopic analysis. The format is functional, organism-based. The settings on record: Human alphaherpesvirus 1, strain KOS.
Series [7] relates to Human betaherpesvirus 5. Put plainly: Antiviral activity against Human cytomegalovirus AD169 assessed as reduction in virus-induced cytopathogenicity by microscopic analysis. It is filed as functional, organism-based. To be noted: Human betaherpesvirus 5, strain AD169. For orientation: Damage to the host cells serves as the signal in cytopathic effect assays.
The nature of series [8]: Cytotoxicity against HEL cells assessed as effect on cell morphology at 0.32 to 200 uM by microscopic analysis. The format is cell-based. To be noted: human.
In series [9] the test system is Human alphaherpesvirus 1. Kind of series: Antiviral activity against herpes simplex virus 1 KOS infected in HEL cells assessed as reduction in virus-induced cytopathogenicity by microscopic analysis. The settings on record: Human alphaherpesvirus 1, strain KOS. It is filed as functional, organism-based.
Series [10] can be described thus: Cytostatic activity against human DND41 cells. The format is ADME, cell-based.
For series [11], the system named is Z-138. Put plainly: Cytostatic activity against human Z138 cells. It is filed as ADME, cell-based.
Series [12] has as its system Human alphaherpesvirus 3. Put plainly: Antiviral activity against Varicella-zoster virus Oka harboring thymidine kinase infected in HEL cells assessed as reduction in virus plaque formation. It is filed as functional, organism-based. To be noted: Human alphaherpesvirus 3, Oka.
Series [13] has as its system Human alphaherpesvirus 2. Kind of series: Antiviral activity against herpes simplex virus 2 G infected in HEL cells assessed as reduction in virus-induced cytopathogenicity by microscopic analysis. The format is functional, organism-based. To be noted: Human alphaherpesvirus 2, G. The method in brief:
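Confluent cell monolayers were inoculated with 100 CCID50 of virus or 20 PFU. After a 1–2 h adsorption, residual virus was removed and cultures were incubated with the test compounds at 200, 40, 8, 1.6 and 0.32 μM. Cytopathicity was scored once it was complete in untreated infected controls.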

In series [14] the test system is Human betaherpesvirus 5. Put plainly: Antiviral activity against Human cytomegalovirus Davis assessed as reduction in virus-induced cytopathogenicity by microscopic analysis. It is filed as functional, organism-based. To be noted: Human betaherpesvirus 5, Davis.
For series [15], the system named is CAPAN-1. Kind of series: Cytostatic activity against human Capan1 cells. It is filed as ADME, cell-based.
For series [16], the system named is K562. Put plainly: Cytostatic activity against human K562 cells. It is filed as ADME, cell-based.

Turning to `Nc1nc2c(ncn2CCCCO)c(=O)[nH]1`, the IC50 in series [1], in series [2], in series [3], in [4], in [10] and in series [11] was > 100 µM throughout. Besides, the results for the concentration for half-maximal inhibition (IC50) in series [15] and in [16] were 72.7 µM and > 100 µM, respectively. The EC50 in series [5] is > 100 µM; in series [6], 10 µM; in series [7], > 100 µM; in [9], 1.5 µM; in [12], 76.5 µM; in [13] it was 2.1 µM. In addition, the concentration for a half-maximal effect (EC50) in [14] was > 100 µM. Besides, in series [8], the MCC at up to 200 µM was > 100 µM.

Regarding `O=c1c2ncn(CCC(CO)CO)c2nc2[nH]c(-c3ccc(O)cc3)cn12`, the IC50 in series [1], in [2], in series [3], in series [4], in series [10] and in series [11] was > 100 µM in each case. The IC50 in series [15] and in series [16] was > 100 µM each time. Besides, the EC50 is ≥ 74.5 µM in series [5]; > 100 µM in series [6]; > 100 µM in [7]; 7.6 µM in [9]; 9.6 µM in [12]; 2.3 µM in series [13]. The EC50 in [14] was > 100 µM. Besides, in series [8], the MCC at up to 200 µM was > 100 µM.

On to `COc1ccc(-c2cn3c(=O)c4ncn(CCC(CO)CO)c4nc3[nH]2)cc1`, for which the 50% inhibitory concentration (IC50) in series [1], in [2], in [3], in series [4], in series [10] and in series [11] was > 100 µM throughout. In addition, the 50% inhibitory concentration (IC50) in series [15] and in series [16] was > 100 µM in each case. Also, the concentration for a half-maximal effect (EC50) is 100 µM in series [5]; 0.8 µM in series [6]; > 100 µM in [7]; 1.5 µM in [9]; 66.9 µM in series [12]; 0.8 µM in [13]. Further, in [14], the EC50 was > 100 µM. In addition, the MCC at up to 200 µM in series [8] was > 100 µM.

`O=c1c2ncn(CCC(CO)CO)c2nc2[nH]c(-c3ccc4c(c3)OCO4)cn12`: the half-inhibitory concentration (IC50) in [1], in [2], in series [3], in series [4], in series [10] and in series [11] was > 100 µM each time. For the same compound, the IC50 was 78.8 µM in series [15] and > 100 µM in series [16]. The concentration for a half-maximal effect (EC50) in series [5] was > 100 µM; in series [6], > 100 µM; in series [7], > 100 µM; in series [9] it was 44.7 µM; in [12] it was > 20 µM; in series [13], 40.9 µM. The EC50 in series [14] was > 100 µM. Besides, the MCC at up to 200 µM in [8] was ≥ 100 µM.

Take `O=c1c2ncn(CCC(CO)CO)c2nc2[nH]c(-c3ccc(Oc4ccccc4)cc3)cn12`: the IC50 is 47.2 µM in series [1]; 63.3 µM in [2]; 44 µM in [3]; 16.9 µM in series [4]; 90.4 µM in series [10]; > 100 µM in series [11]. In addition, the concentration for half-maximal inhibition (IC50) is 46.4 µM in series [15] and > 100 µM in [16]. For the same compound, the half-maximal effective concentration (EC50) in series [5] was > 100 µM; in series [6], > 100 µM; in series [7], > 100 µM; in series [9], > 100 µM; in series [12], 62.8 µM; in series [13], > 100 µM. Besides, in series [14], the EC50 was > 100 µM. For the same compound, the MCC at up to 200 µM in series [8] is > 100 µM.

In the case of `O=c1c2ncn(CCC(CO)CO)c2nc2[nH]c(-c3ccc(C(F)(F)F)cc3)cn12`, the 50% inhibitory concentration (IC50) in series [1] was determined as 12.5 µM; in series [2] it was 55.3 µM; in series [3], 37.8 µM; in series [4], 51.5 µM; in series [10], 56.5 µM; in series [11], 76.1 µM. The results for the IC50 in series [15] and in series [16] were 17.2 µM and > 100 µM, respectively. Moreover, the EC50 in [5] was 100 µM; in series [6], > 100 µM; in [7] it was 63.1 µM; in series [9], 20 µM; in [12], 49.5 µM; in series [13], 31.7 µM. In addition, in series [14], the EC50 came to 76.5 µM. For the same compound, the MCC at up to 200 µM in [8] was ≥ 100 µM.

As for `CCOc1ccc(-c2cn3c(=O)c4ncn(CCC(CO)CO)c4nc3[nH]2)cc1`, the half-inhibitory concentration (IC50) was 95.4 µM in [1]; > 100 µM in series [2]; > 100 µM in [3]; > 100 µM in [4]; > 100 µM in [10]; > 100 µM in series [11]. In addition, the IC50 in [15] and in series [16] was > 100 µM each time. Further, the concentration giving a half-maximal response (EC50) is > 100 µM in series [5]; > 100 µM in [6]; > 100 µM in [7]; 76.5 µM in series [9]; > 100 µM in series [12]; > 20 µM in [13]. Besides, the 50% effective concentration (EC50) in series [14] was > 100 µM. The MCC at up to 200 µM in [8] is > 100 µM.

Take `Nc1nc2c(ncn2CCC(CO)CO)c(=O)[nH]1` [PENCICLOVIR]: the IC50 in [1], in series [2], in [3], in [4], in series [10] and in series [11] was > 100 µM throughout. For the same compound, the values for the IC50 in series [15] and in [16] were 93 µM and > 100 µM, respectively. For the same compound, the EC50 in series [5] was 33.4 µM; in [6], 0.2 µM; in series [7] it was > 100 µM; in series [9], 0.8 µM; in series [12] it was 3.5 µM; in [13], 0.2 µM. For the same compound, the EC50 in series [14] is > 100 µM. Besides, the MCC at up to 200 µM in series [8] is > 100 µM.
